Screening data (PubChem BioAssay)
rRNA inh HTS: reduced GFP signal of wild-type E. coli, primary screen, bacterial rRNA inhibitor project, GFP/RFP fluorescence, OD600, single point; E. coli WT GFP vs humanized-ribosome RFP mutants, 24 h; active compounds read low; DMSO median 0, no signal -100; GFP signal change (wild-type ribosome), % (no concentration beside the values); 1.6% of 350,000 active; AID 720706, 2013;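 active = significant combined selectivity score with lowered wild-type GFP, culture density cut under 30%, mutant RFP and density less affected; inactive = any of these conditions unmet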
FN deposit inh: inhibitors of fibronectin matrix deposition, primary screen, AH1F cells, Alexa488-fibronectin fluorescence, plate reader | AH1F fibroblasts, overnight | inhibition, % at 12.6 µM | AID 743247, 2014 | 0.086% of 350,000 active;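 active = mean inhibition across replicates of 30% or more, regardless of how many single replicates reach that level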;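 also: positive control wells lacked labelled fibronectin entirely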
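material = AH1F fibroblast monolayer depositing Alexa488-labelled fibronectin into matrix | amount = 10000 AH1F cells/well | buffer or medium = DMEM plus 2% serum, read in PBS | incubation = 1 h cell adhesion before compound, then overnight fibronectin incubation | detection = fluorescence at 485 nm excitation, 525 nm emission | evaluation = percent inhibition as loss of matrix-bound fibronectin fluorescence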
E-selectin induc: E-selectin induction in HUVECs, primary screen, imaging, HUVEC, immunofluorescence imaging, single point. P16581. normalized: neutral wells 0, TNF-alpha wells 100. activation, % at 7.58 µM. 0.37% of 260,000 active. AID 686992, 2013;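 active = mean E-selectin-positive cell signal at least 10% of the positive control, reached in at least 60% of replicates, without over 20% cell loss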
Target sequence (P16581 whole entry, looked up): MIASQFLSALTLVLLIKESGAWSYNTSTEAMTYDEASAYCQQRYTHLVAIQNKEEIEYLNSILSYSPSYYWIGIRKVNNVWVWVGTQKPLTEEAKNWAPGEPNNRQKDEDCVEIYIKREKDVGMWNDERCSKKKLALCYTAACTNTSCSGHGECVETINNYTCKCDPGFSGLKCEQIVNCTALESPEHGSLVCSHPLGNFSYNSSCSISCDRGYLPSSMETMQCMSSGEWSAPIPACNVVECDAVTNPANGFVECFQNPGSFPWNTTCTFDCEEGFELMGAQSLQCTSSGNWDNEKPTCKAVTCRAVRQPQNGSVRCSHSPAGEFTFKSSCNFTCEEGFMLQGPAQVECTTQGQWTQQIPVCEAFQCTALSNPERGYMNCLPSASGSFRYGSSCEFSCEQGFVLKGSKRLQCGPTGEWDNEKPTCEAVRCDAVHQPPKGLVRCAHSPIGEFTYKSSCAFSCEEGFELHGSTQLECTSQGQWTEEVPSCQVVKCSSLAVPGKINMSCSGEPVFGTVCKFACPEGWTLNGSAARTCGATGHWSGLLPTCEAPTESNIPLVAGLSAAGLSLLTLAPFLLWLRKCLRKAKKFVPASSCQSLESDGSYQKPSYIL
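Assay system: HUVEC, human umbilical vein endothelial cells / Amount: 3,000 HUVEC/well / Controls: TNF-alpha positive control, DMSO neutral control / Compound dosing: single concentration / Medium: EGM-2 over gelatin coat / Evaluation: percent E-selectin-positive cells / Signal: immunofluorescence imaging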
Statin myotox sup: suppressors of statin myotoxicity in C2C12 myotubes, primary screen, cell-based, single point, plate reader | C2C12 myotubes + simvastatin, ATP luminescence, 48 h; scaled: DMSO 0, geranylgeraniol control 100 | rescue of ATP level, % at 7.49 µM | 0.78% of 330,000 active | AID 602340, 2012;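 active = mean ATP rescue above about 67%, or every replicate alone reaching that limit, limit read from the data, passing the limit was not always enough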;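 also: myotubes were challenged with 10 µM simvastatin during compound exposure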
SIRT5 inh: SIRT5 desuccinylase inhibitors, primary screen, biochemical, fluorescence imaging, single point, set 5; Purified SirT5, succinyl-peptide AMC, trypsin-coupled fluorescence; NAD-dependent protein deacylase sirtuin-5, mitochondrial (Homo sapiens), Q9NXA8; 1.1% of 330,000 active; inhibition, % at 15 µM; AID 652115, 2013; in the data active = inhibition above about 15%
FGF22 binding: binders of human FGF22 protein, primary screen, FGF22 synaptogenesis inhibitor project, biophysical, thermal shift, single point; Fibroblast growth factor 22 (Homo sapiens), Q9HCT0; recombinant FGF22 thermal shift, SYPRO orange fluorescence; percent of sucrose octasulfate shift, DMSO zero; activity (Tm shift, normalised), % at 9.99 µM; 1.5% of 340,000 active;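 active = mean Tm shift, scaled 0 neutral to 100 positive control, at about 1.3% or above, every replicate too, limit read from the data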
The depositor's hits bear a star. Most compounds without a hit are left out; they make up all but 4% or so of the library.

Screening Nc1nc(SCc2nc(-c3ccccc3)no2)[nH]c(=O)c1-c1ccccc1 returned rRNA inh HTS -17.1, Statin myotox sup -2.5, SIRT5 inh -0.5 and FGF22 binding 0.0.
O=C(O)CSc1nc(-c2ccccc2)nc2c1oc1ccccc12 was read as FN deposit inh 3.5 and Statin myotox sup 120.3*.
For CC(=O)N1[C@@H]2Cn3c(ccc(C4=CCCC4)c3=O)[C@H]1[C@@H](C(=O)NCC1CC1)[C@@H]2CO the results were rRNA inh HTS 2.9, E-selectin induc -0.4 and SIRT5 inh -17.5.
Screening COc1ccc2c3c(n(C)c2c1)[C@@H](CO)N(C(=O)Nc1ccc(F)cc1)CC31CN(S(=O)(=O)c2cccs2)C1 returned rRNA inh HTS -4.7 and E-selectin induc 0.2.
Screening CCCOC(=O)C[N+](C)(C)CCOC1CC2CCC1(C)C2(C)C (centres undefined) returned rRNA inh HTS -47.3*, FN deposit inh 0.9, E-selectin induc -0.7, SIRT5 inh -3.2 and FGF22 binding 0.2.
C[C@@H]1CCCCO[C@@H](CN(C)CC2CCCCC2)[C@@H](C)CN([C@@H](C)CO)C(=O)c2cc(N(C)C)ccc2O1 was read as rRNA inh HTS 2.6, E-selectin induc 0.1, Statin myotox sup -11.0, SIRT5 inh 3.0 and FGF22 binding -0.6.
`CCC(C)NC(=O)c1nn(Cc2ccccc2)c(=O)c2ccccc12` (centres undefined) gave rRNA inh HTS 1.5, FN deposit inh 5.0, E-selectin induc -0.3, Statin myotox sup 29.8, SIRT5 inh -0.8 and FGF22 binding 0.2.
O=C(O)c1ccc(OCc2ccc(C(=O)O)o2)cc1 was read as rRNA inh HTS 2.0, FN deposit inh 2.4, SIRT5 inh -2.2 and FGF22 binding 0.1.
CNC[C@H]1Oc2c(NC(=O)c3ccc(-c4nccs4)cc3)cccc2C(=O)N([C@H](C)CO)C[C@H]1C was read as rRNA inh HTS 2.2, FN deposit inh 7.0, E-selectin induc 0.0, Statin myotox sup -6.7, SIRT5 inh 28.1* and FGF22 binding 0.0.
For Nc1ncnc2c1ncn2[C@@H]1O[C@H](C(=O)N[C@@H](CCc2ccccc2)C(=O)N2CCN(C(=O)N3CCCCC3)CC2)[C@@H](O)[C@H]1O the results were rRNA inh HTS 8.7, FN deposit inh 4.4, E-selectin induc -0.2, SIRT5 inh -0.3 and FGF22 binding 0.0.
`Cc1ccccc1NC(=O)/C=C/c1cccs1` gave rRNA inh HTS -8.3, FN deposit inh 1.7, E-selectin induc -0.4, SIRT5 inh 2.3 and FGF22 binding 43.1*.
For COc1ccccc1Oc1ccc2c(c1)C(=O)N(c1ccc(O)cc1)C2=O the results were Statin myotox sup 127.5*.
Cc1ncsc1C(=O)Nc1nc2c(s1)CCCC2 was read as SIRT5 inh -0.7 and FGF22 binding -0.1.
Screening COc1ccc(C(=O)NCCNc2ccc([N+](=O)[O-])cc2)cc1 returned rRNA inh HTS -17.5, FN deposit inh -6.0, SIRT5 inh 2.2 and FGF22 binding 67.2*.
`C[C@H](CO)N1C[C@H](C)[C@H](CN(C)S(=O)(=O)c2ccc(Cl)cc2)Oc2ccc(NC(=O)NC3CCCCC3)cc2C1=O` gave rRNA inh HTS 3.0, E-selectin induc 435.6*, Statin myotox sup -89.2, SIRT5 inh 0.3 and FGF22 binding -0.3.
For S=C1Cc2ccccc2N1 the results were rRNA inh HTS -11.4, FN deposit inh 2.8, Statin myotox sup 73.7*, SIRT5 inh -3.5 and FGF22 binding 0.1.
Cc1cc(NC(=O)CCC(=O)N(c2ccc(F)cc2)C(C(=O)NC2CCCC2)c2ccccc2)no1 (centres undefined) was read as rRNA inh HTS 2.3, FN deposit inh -1.5, E-selectin induc -1.1, Statin myotox sup 1.5, SIRT5 inh 0.9 and FGF22 binding -0.3.
Screening Cc1ccc(CSc2[nH]c(=O)ncc2C)cc1 returned rRNA inh HTS -18.7*, FN deposit inh 1.2, Statin myotox sup 4.6, SIRT5 inh 1.7 and FGF22 binding 0.2.
For O=[N+]([O-])c1ccc(/C=N/NC(=S)Nc2ccc(Cl)cc2Cl)s1 the results were rRNA inh HTS -19.0*, FN deposit inh -14.7, Statin myotox sup -38.5, SIRT5 inh -3.9 and FGF22 binding 0.0.
Screening O=C(O)CCC(=O)Nc1sc2c(c1C(=O)NCc1ccccc1)CCCC2 returned rRNA inh HTS -4.7, FN deposit inh 3.2, E-selectin induc 0.2, Statin myotox sup -9.2, SIRT5 inh 4.3 and FGF22 binding -0.2.
For COc1ccccc1/C=C/C(=O)NCC(=O)N/N=C/c1ccc(C)o1 the results were rRNA inh HTS 6.0, FN deposit inh 2.5, E-selectin induc 0.0, Statin myotox sup -3.8, SIRT5 inh 99.8* and FGF22 binding -0.2.
N#C[C@H]1[C@@H](c2ccc(-c3cccc(F)c3)cc2)[C@@H](CO)N1C(=O)NC1CCCCC1 was read as rRNA inh HTS -14.6, FN deposit inh -9.3, E-selectin induc -0.2 and SIRT5 inh 8.1.
For Cn1ccnc1SCC(=O)Nc1ccc2ccccc2c1 the results were Statin myotox sup -3.6.
For COc1ccc(Cn2nnnc2C(c2ccccc2OC)N2CCC(C(N)=O)CC2)cc1 (centres undefined) the results were Statin myotox sup 100.5*.
CC1=C(C(=O)OCc2ccccc2)C(c2ccc(-c3ccccc3)cc2)NC(=O)N1CCCCCC(=O)O (centres undefined) was read as rRNA inh HTS -34.4*, FN deposit inh -6.8, E-selectin induc -0.3, Statin myotox sup -2.1, SIRT5 inh 13.9 and FGF22 binding -0.2.
C[C@@H]1CCCCO[C@H](CN(C)C(=O)Nc2cccc3ccccc23)[C@@H](C)CN([C@@H](C)CO)C(=O)c2cc(NS(=O)(=O)c3ccccc3)ccc2O1 was read as rRNA inh HTS 0.2, FN deposit inh -2.9, SIRT5 inh 15.2* and FGF22 binding 0.4.
